Molecules are shown by their SMILES.

One data set has as its target T1, Mfd (Escherichia coli, UniProt P30958).
T1 sequence (P30958 1-1148): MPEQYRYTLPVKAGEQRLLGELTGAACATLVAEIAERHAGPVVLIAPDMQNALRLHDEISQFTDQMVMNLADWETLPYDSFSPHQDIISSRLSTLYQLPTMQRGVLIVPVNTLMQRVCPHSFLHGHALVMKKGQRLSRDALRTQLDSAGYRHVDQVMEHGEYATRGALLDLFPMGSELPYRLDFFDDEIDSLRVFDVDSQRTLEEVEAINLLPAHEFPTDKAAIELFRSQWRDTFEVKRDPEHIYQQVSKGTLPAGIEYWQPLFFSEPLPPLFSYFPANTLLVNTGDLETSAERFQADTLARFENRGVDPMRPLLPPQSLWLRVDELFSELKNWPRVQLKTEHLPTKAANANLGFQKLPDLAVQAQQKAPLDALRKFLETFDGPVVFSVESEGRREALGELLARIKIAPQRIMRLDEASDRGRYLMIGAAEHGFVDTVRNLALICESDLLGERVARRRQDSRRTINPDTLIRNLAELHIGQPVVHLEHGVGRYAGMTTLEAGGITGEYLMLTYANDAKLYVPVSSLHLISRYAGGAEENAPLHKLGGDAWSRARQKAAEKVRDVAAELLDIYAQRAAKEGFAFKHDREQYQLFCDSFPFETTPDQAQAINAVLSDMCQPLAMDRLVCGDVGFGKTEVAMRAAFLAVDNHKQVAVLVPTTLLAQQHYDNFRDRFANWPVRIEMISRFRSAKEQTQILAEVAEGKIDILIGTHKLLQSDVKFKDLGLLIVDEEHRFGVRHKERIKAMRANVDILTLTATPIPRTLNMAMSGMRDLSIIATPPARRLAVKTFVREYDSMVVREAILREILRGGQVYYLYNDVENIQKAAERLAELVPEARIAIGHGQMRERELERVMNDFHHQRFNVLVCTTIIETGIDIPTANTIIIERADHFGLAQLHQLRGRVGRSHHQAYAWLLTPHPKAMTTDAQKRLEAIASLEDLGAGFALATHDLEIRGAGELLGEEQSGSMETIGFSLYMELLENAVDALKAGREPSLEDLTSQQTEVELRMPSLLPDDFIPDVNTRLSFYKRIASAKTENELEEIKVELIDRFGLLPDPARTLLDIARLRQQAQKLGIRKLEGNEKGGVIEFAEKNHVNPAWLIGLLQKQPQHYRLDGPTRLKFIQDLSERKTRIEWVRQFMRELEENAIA
The data set is described as follows: Isothermal titration calorimetry. The class given is binding, E. coli. Conditions: ITC, 25 °C; no inhibitor. The method in brief:
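Full-length E. coli Mfd (20 µM) in 0.1 M Tris, 0.2 M NaCl, 4% DMSO, pH 8 at 25 °C. Titrated with 20 injections of 2.5 µL of 200 µM test compound at 300 s intervals. For the competition run, Mfd was preincubated with test compound, then ATP (200 µM) binding was measured. A = Ka/Kapp. Performed in triplicate.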

The test system of a further data set is HeLa cells. The experiment in a line: Cytotoxicity, CellTiter96 AQueous. To be noted: 1 h; MPN 10 and 100 µM, NM102 10 and 300 µM, NM102 nanoformulation 1.29 and 5.16 mM. Format: cell-based, human. In a few lines: (§1)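 Cells grown in DMEM with 10% heat-inactivated FBS, 1 U/mL penicillin and 1 µg/mL streptomycin (37 °C, 5% CO2). At 70% confluency, trypsinised and seeded at 4 × 10^4 cells/well, then incubated overnight. Switched to antibiotic-free DMEM 2 h before assay. Exposed 1 h in HBSS with 10% DMSO or empty-nanoformulation controls. MTS reagent added for 1 h, A490 read. Reagent and compound backgrounds subtracted; normalised to untreated cells.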

The test system of another data set is K. pneumoniae ALE. The data set is described as follows: Mouse lung infection, CFU in lung at 24 h. To be noted: MPN 10 mg/kg i.p. Format: in vivo. The method in brief: (§2)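 Nine-week-old female C57BL/6J mice were anaesthetized with ketamine (79 mg/kg) and xylazine (9 mg/kg) i.p. Infected intranasally with 1 × 10^7 CFU in 20 µL PBS from late-exponential cultures. MPN was given at 10 mg/kg i.p. At 24 h mice were killed and the left lung homogenized in PBS. Lung CFU were counted by serial dilution on LB agar and expressed as log CFU per gram.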

The test system of a further data set is P. aeruginosa CIP27853. The experiment in a line: Mouse lung infection, CFU in lung at 24 h. The class given is in vivo. Conditions: MPN at 10 mg/ml, i.p.
The test system of a further data set is K. pneumoniae ∆mfd. The data set is described as follows: Mouse lung infection, CFU in lung at 24 h, ∆mfd mutant. Format: in vivo. To be noted: NF-NM102 6 mg/kg or MPN 10 mg/kg i.p.
Data set [1] relates to K. pneumoniae ATCC 700603 wt. The experiment in a line: Mouse lung infection, CFU in lung at 24 h. Format: in vivo. Conditions: MPN 10 mg/kg i.p. In a few lines: as §2
In a further data set the test system is Vero cells. The experiment in a line: Cytotoxicity, CellTiter96 AQueous. Format: cell-based, monkey. Conditions: 1 h; MPN 10 and 100 µM, NM102 10 and 300 µM, NM102 nanoformulation 1.29 and 5.16 mM. The method in brief:
as §1

In general, Kd refers to a measure of binding affinity in units of concentration. High values mean lower affinity, low ones higher affinity. `Nc1ncnc2c1ncn2[C@@H]1O[C@H](COP(=O)(O)OP(=O)(O)OP(=O)(O)O)[C@@H](O)[C@H]1O` [ATP] returned a dissociation constant Kd at Mfd of 145 ± 9 µM.
With `C[C@@H](O)[C@H]1C(=O)N2C(C(=O)O)=C(S[C@@H]3CN[C@H](C(=O)N(C)C)C3)[C@H](C)[C@H]12` [MPN, meropenem], the cytotoxicity result with HeLa cells is recorded as “no toxicity”; in the data set on Vero cells it was “induced cytotoxicity”. Further, in the data set with K. pneumoniae ALE, the “effect on bacterial load in the lung” value is listed as “no significant effect”. In addition, the “decrease of bacterial load” value with P. aeruginosa CIP27853 is listed as 26 times. Besides, the “effect on bacterial burden of the ∆mfd mutant” value in the data set with K. pneumoniae ∆mfd is recorded as “inhibited”. In addition, the “reduction of the bacterial load” value in data set [1] was 93%.

The record behind these values is PMC12037726 (Nature Communications, 2025).
